In brackets after ≈: the same amount, converted by molar mass. Activity calls are given as the source filed them. The rule behind the calls is not given here. Some results are limits rather than exact numbers.

Experiment [1] can be described thus: Inhibition of Streptococcus pneumoniae NAD-dependent DNA ligase assessed as equilibrium dissociation constant.
The next experiment relates to Haemophilus influenzae. Description: Antibacterial activity against wild type Haemophilus influenzae A921 by CLSI dilution method. The class given is functional.
The next experiment relates to Staphylococcus aureus. Put plainly: Antibacterial activity against wild type Staphylococcus aureus ATCC 29213 by CLSI dilution method. The class given is functional.
For experiment [2], the target named is DNA ligase 1 (Homo sapiens) (UniProt P18858). Put plainly: Inhibition of human DNA Ligase 1.
Another experiment has as its system Streptococcus pneumoniae. Put plainly: Antibacterial activity against wild type Streptococcus pneumoniae A-216 by CLSI dilution method. The class given is functional.
Experiment [3] has as its system Escherichia coli. Put plainly: Antibacterial activity against tolC/rfaC-deficient Escherichia coli. Type of experiment: functional.
Experiment [4] in a line: Inhibition of Escherichia coli NAD-dependent DNA ligase.
Experiment [5] deals with Escherichia coli. Description: Antibacterial activity against tolC/rfaC-deficient Escherichia coli harboring ligA251 mutant. Type of experiment: functional. The essentials:
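MIC read-out. The E. coli strain carries only the ligA251 allele (L15F exchange), which gives more than 20-fold reduced ligation activity and sensitizes it to LigA inhibitors.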

In experiment [6] the target is T1, Dihydrofolate reductase (Homo sapiens) (UniProt P00374).
T1 sequence (whole entry): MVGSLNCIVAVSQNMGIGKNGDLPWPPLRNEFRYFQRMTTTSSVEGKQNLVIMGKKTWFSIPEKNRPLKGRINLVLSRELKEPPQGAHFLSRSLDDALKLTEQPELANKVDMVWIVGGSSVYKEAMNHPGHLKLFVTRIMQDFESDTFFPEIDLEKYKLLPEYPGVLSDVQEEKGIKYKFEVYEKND
Description: Inhibition of human DHFR.

DNA ligase 1 (Homo sapiens), sequence (P18858 whole entry): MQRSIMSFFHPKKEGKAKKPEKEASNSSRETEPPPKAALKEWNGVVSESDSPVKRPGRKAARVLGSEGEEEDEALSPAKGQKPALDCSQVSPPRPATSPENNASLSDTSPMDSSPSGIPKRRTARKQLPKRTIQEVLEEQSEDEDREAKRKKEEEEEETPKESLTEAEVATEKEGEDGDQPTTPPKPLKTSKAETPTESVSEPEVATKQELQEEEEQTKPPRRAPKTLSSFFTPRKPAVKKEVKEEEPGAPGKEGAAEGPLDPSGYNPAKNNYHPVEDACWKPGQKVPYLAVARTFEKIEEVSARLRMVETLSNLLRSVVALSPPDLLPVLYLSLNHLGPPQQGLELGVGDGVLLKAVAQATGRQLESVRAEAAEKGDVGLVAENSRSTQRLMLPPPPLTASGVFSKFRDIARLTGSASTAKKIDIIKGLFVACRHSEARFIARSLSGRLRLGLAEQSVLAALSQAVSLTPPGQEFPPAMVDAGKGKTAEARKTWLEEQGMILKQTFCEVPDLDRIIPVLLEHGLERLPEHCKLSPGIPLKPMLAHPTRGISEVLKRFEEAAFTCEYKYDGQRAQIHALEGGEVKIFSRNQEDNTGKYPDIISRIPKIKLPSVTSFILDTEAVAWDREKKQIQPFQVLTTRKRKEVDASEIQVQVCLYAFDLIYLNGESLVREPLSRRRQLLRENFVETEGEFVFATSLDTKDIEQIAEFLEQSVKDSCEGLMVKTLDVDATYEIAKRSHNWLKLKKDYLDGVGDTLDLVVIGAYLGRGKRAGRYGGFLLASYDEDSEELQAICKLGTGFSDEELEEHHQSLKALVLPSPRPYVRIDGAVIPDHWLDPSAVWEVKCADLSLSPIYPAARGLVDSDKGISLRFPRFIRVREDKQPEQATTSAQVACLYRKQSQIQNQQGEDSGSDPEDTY

Broadly, the Kd is a measure of binding affinity in units of concentration. For orientation: IC50 means the concentration that inhibits the measured activity by half. A lower IC50 goes with inhibition by little substance. In the case of `Cc1c(Cc2ccccc2)c(Cl)nc2nc(N)c(C(N)=O)cc12`, the Kd in experiment [1] stood at 107 nM. In addition, the MIC turned out to be 2 µg/mL (≈ 6.12 µM) with Haemophilus influenzae; 4 µg/mL (≈ 12.2 µM) in the experiment on Staphylococcus aureus; 4 µg/mL (≈ 12.2 µM) in the experiment with Streptococcus pneumoniae; 4 µg/mL (≈ 12.2 µM) with Escherichia coli [3]; 0.125 µg/mL (≈ 0.383 µM) with Escherichia coli [5]. Further, the inhibition result in experiment [2] and in experiment [6] was “inactive” in each case. For the same compound, the IC50 in [4] came to 500 nM.

In the case of `CC(C)(C)c1nc2nc(N)c(C(N)=O)cc2cc1Br`, in experiment [1], the equilibrium dissociation constant (Kd) was 77 nM. The MIC with Haemophilus influenzae was 2 µg/mL (≈ 6.19 µM); with Staphylococcus aureus it was 4 µg/mL (≈ 12.4 µM); with Streptococcus pneumoniae, 8 µg/mL (≈ 24.8 µM); in the experiment with Escherichia coli [3] it was 8 µg/mL (≈ 24.8 µM); in the experiment on Escherichia coli [5], 0.25 µg/mL (≈ 0.774 µM). The inhibition result in experiment [2] and in [6] was “inactive” throughout. Further, in experiment [4], the IC50 was 300 nM.

In the case of `C=CCc1c(Cl)nc2nc(N)c(C(N)=O)cc2c1C`, the Kd in [1] was found to be 116 nM. Also, the MIC against Haemophilus influenzae was 4 µg/mL (≈ 14.5 µM); in the experiment on Staphylococcus aureus, 8 µg/mL (≈ 28.9 µM); in the experiment with Streptococcus pneumoniae, > 16 µg/mL; in the experiment on Escherichia coli [3] it was 8 µg/mL (≈ 28.9 µM); against Escherichia coli [5], 0.125 µg/mL (≈ 0.452 µM). For the same compound, the inhibition entry in experiment [2] and in experiment [6] was “inactive” throughout. In experiment [4], this compound displayed a concentration for half-maximal inhibition (IC50) of 800 nM.

In the case of `NC(=O)c1cc2cc(Br)c(C3CCCC3)nc2nc1N`, the dissociation constant Kd in experiment [1] is 184 nM. The MIC was > 16 µg/mL with Haemophilus influenzae; > 16 µg/mL in the experiment with Staphylococcus aureus; > 16 µg/mL in the experiment on Streptococcus pneumoniae; > 16 µg/mL in the experiment on Escherichia coli [3]; 4 µg/mL (≈ 11.9 µM) against Escherichia coli [5]. For the same compound, the inhibition entry in [2] and in experiment [6] was “inactive” in each case. The compound further displayed a half-maximal inhibitory concentration (IC50) in [4] of 500 nM.

In experiment [4], `Nc1ccc2c(Cl)cc(C(F)(F)F)nc2n1` gave an IC50 of 25000 nM.

Consider `NC(=O)c1cc2c(N3CCC(O)CC3)c(Br)c(C(F)(F)F)nc2nc1N`, for which the dissociation constant Kd in [1] is 39 nM. The MIC was > 16 µg/mL with Haemophilus influenzae; > 16 µg/mL against Staphylococcus aureus; 16 µg/mL (≈ 36.8 µM) against Streptococcus pneumoniae; 8 µg/mL (≈ 18.4 µM) in the experiment on Escherichia coli [3]; 0.25 µg/mL (≈ 0.576 µM) in the experiment with Escherichia coli [5]. Besides, the inhibition entry in experiment [2] and in experiment [6] was “inactive” throughout. For the same compound, half-maximal inhibition in experiment [4] (IC50) required 700 nM.

For the compound `NC(=O)c1cc2c(CCO)cc(C(F)(F)F)nc2nc1N`, the Kd in [1] is 431 nM. In addition, the MIC is 1 µg/mL (≈ 3.33 µM) with Haemophilus influenzae; > 16 µg/mL in the experiment on Staphylococcus aureus; > 16 µg/mL with Streptococcus pneumoniae; > 16 µg/mL with Escherichia coli [3]; 1 µg/mL (≈ 3.33 µM) in the experiment on Escherichia coli [5]. In addition, the inhibition result in experiment [2] and in [6] was “inactive” each time. The IC50 in experiment [4] was 10000 nM.

Consider `NC(=O)c1cc2ccc(C(F)(F)F)nc2nc1N`, for which, in experiment [1], the Kd is 101 nM. Further, the MIC is 0.5 µg/mL (≈ 1.95 µM) against Haemophilus influenzae; 8 µg/mL (≈ 31.2 µM) in the experiment with Staphylococcus aureus; > 16 µg/mL against Streptococcus pneumoniae; 16 µg/mL (≈ 62.5 µM) against Escherichia coli [3]; 0.125 µg/mL (≈ 0.488 µM) against Escherichia coli [5]. Besides, the inhibition result in experiment [2] and in experiment [6] was “inactive” each time. In [4], this compound showed an IC50 of 500 nM.

For the compound `NC(=O)c1cc2cc(CCc3ccccc3)c(C(F)(F)F)nc2nc1N`, the Kd in experiment [1] was determined as 1220 nM. The MIC in the experiment with Haemophilus influenzae is > 16 µg/mL; in the experiment on Staphylococcus aureus, > 16 µg/mL; against Streptococcus pneumoniae, > 16 µg/mL; in the experiment with Escherichia coli [3], > 16 µg/mL; with Escherichia coli [5] it was 32 µg/mL (≈ 88.8 µM). The inhibition entry in [2] and in experiment [6] was “inactive” throughout. Besides, the IC50 in [4] is > 10000 nM.

On to `CC(C)c1cc2cc(C(N)=O)c(N)nc2nc1C(F)(F)F`, for which the Kd in [1] was found to be 152 nM. Moreover, the MIC against Haemophilus influenzae was 8 µg/mL (≈ 26.8 µM); in the experiment on Staphylococcus aureus it was 16 µg/mL (≈ 53.6 µM); against Streptococcus pneumoniae, > 16 µg/mL; against Escherichia coli [3], > 16 µg/mL; against Escherichia coli [5] it was 1 µg/mL (≈ 3.35 µM). The inhibition entry in [2] and in [6] was “inactive” each time. The midpoint of inhibition in experiment [4], the IC50, lay at 800 nM.

For `NC(=O)c1cc2c(N3CC[C@@H](N)C3)c(Br)c(C(F)(F)F)nc2nc1N`, the Kd in [1] is 86 nM. Also, the MIC against Haemophilus influenzae was 8 µg/mL (≈ 19.1 µM); against Staphylococcus aureus, > 16 µg/mL; against Streptococcus pneumoniae, > 16 µg/mL; against Escherichia coli [3] it was > 16 µg/mL; with Escherichia coli [5], 1 µg/mL (≈ 2.39 µM). Besides, the inhibition entry in [2] and in experiment [6] was “inactive” in each case. In addition, the IC50 in experiment [4] turned out to be 1000 nM.

For `Cc1cc2cc(C(N)=O)c(N)nc2nc1C(F)(F)F`, the Kd in [1] was 48 nM. The MIC with Haemophilus influenzae is 0.25 µg/mL (≈ 0.925 µM); against Staphylococcus aureus, 4 µg/mL (≈ 14.8 µM); in the experiment with Streptococcus pneumoniae it was 8 µg/mL (≈ 29.6 µM); against Escherichia coli [3] it was 0.5 µg/mL (≈ 1.85 µM); with Escherichia coli [5] it was 0.063 µg/mL (≈ 0.233 µM). Also, the inhibition result in experiment [2] and in experiment [6] was “inactive” in each case. In [4], this compound had a 50% inhibitory concentration (IC50) of 500 nM.

Consider `NC(=O)c1cc2c(N3CC[C@@H](O)C3)c(Br)c(C(F)(F)F)nc2nc1N`, for which the Kd in [1] stood at 31 nM. In addition, the MIC with Haemophilus influenzae was 8 µg/mL (≈ 19 µM); in the experiment on Staphylococcus aureus it was 8 µg/mL (≈ 19 µM); in the experiment on Streptococcus pneumoniae, 8 µg/mL (≈ 19 µM); in the experiment on Escherichia coli [3] it was 4 µg/mL (≈ 9.52 µM); in the experiment on Escherichia coli [5], 0.125 µg/mL (≈ 0.297 µM). Besides, the inhibition entry in experiment [2] and in experiment [6] was “inactive” in each case. Besides, it took 700 nM to reach half-maximal inhibition in [4] (IC50).

`NC(=O)c1cc2c3c(c(Cl)nc2nc1N)CC3`: the Kd in experiment [1] was 152 nM. The MIC was 8 µg/mL (≈ 32.2 µM) in the experiment on Haemophilus influenzae; 16 µg/mL (≈ 64.3 µM) against Staphylococcus aureus; > 16 µg/mL against Streptococcus pneumoniae; 8 µg/mL (≈ 32.2 µM) against Escherichia coli [3]; 0.25 µg/mL (≈ 1.01 µM) in the experiment on Escherichia coli [5]. Besides, the inhibition result in experiment [2] and in [6] was “inactive” each time. Besides, the midpoint of inhibition in experiment [4], the IC50, lay at 600 nM.

Turning to `COCCc1cc(C(F)(F)F)nc2nc(N)c(C(N)=O)cc12`, the Kd in [1] came to 458 nM. Moreover, the MIC in the experiment with Haemophilus influenzae is 4 µg/mL (≈ 12.7 µM); in the experiment on Staphylococcus aureus it was > 16 µg/mL; in the experiment on Streptococcus pneumoniae it was > 16 µg/mL; with Escherichia coli [3], > 16 µg/mL; in the experiment with Escherichia coli [5] it was 2 µg/mL (≈ 6.36 µM). Moreover, the inhibition entry in [2] and in [6] was “inactive” in each case. The compound also displayed an IC50 in [4] of 10000 nM.

On to `NC(=O)c1cc2cc(C3CCCC3)c(C(F)(F)F)nc2nc1N`, for which, in [1], the Kd amounted to 150 nM. The MIC was 16 µg/mL (≈ 49.3 µM) with Haemophilus influenzae; > 16 µg/mL in the experiment with Staphylococcus aureus; 16 µg/mL (≈ 49.3 µM) against Streptococcus pneumoniae; > 16 µg/mL against Escherichia coli [3]; 4 µg/mL (≈ 12.3 µM) against Escherichia coli [5]. Besides, the inhibition result in experiment [2] and in experiment [6] was “inactive” throughout. Besides, in experiment [4], the IC50 turned out to be 2500 nM.

Consider `NCc1cc(C(F)(F)F)nc2nc(N)c(C(N)=O)cc12`, for which the Kd in experiment [1] was 102 nM. Moreover, the MIC with Haemophilus influenzae is 4 µg/mL (≈ 14 µM); in the experiment with Staphylococcus aureus it was > 16 µg/mL; in the experiment on Streptococcus pneumoniae, > 16 µg/mL; against Escherichia coli [3], > 16 µg/mL; against Escherichia coli [5] it was 1 µg/mL (≈ 3.51 µM). The inhibition result in experiment [2] and in experiment [6] was “inactive” in each case. This compound also displayed a half-inhibitory concentration (IC50) in [4] of 2500 nM.

Consider `CC(C)(C)OC(=O)N1CC(c2nc3nc(N)c(C(N)=O)cc3cc2Br)C1`, for which the Kd in experiment [1] is 2610 nM. In addition, the MIC in the experiment on Haemophilus influenzae, in the experiment with Staphylococcus aureus, in the experiment with Streptococcus pneumoniae and in the experiment on Escherichia coli [3] was > 16 µg/mL in each case. Besides, the inhibition result in [2] and in experiment [6] was “inactive” in each case. Also, in experiment [4], the half-maximal inhibitory concentration (IC50) was > 5000 nM.
